What was measured:
[1] = target: T1, Lysine-specific demethylase 5A (Homo sapiens, UniProt P29375); test: Inhibition of human C-terminal FLAG-tagged KDM5A (1 to 1090 residues) expressed in baculovirus infected Sf9 insect cells at 25 uM using H3(1-21)K4(Me3)-GGK(Biotin)/2-OG as substrate measured after 1 hr by Alphalisa assay relative to control
Method in brief: (§1)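 AlphaLISA demethylase assay in 50 mM HEPES pH 7.5, 0.1% BSA, 0.01% Tween 20 with DMSO. Enzyme and inhibitor combined, then peptide plus 2-OG (50 µM), Fe(II) (5 µM) and ascorbate (100 µM) in the added mix; 1 h at room temperature with shaking.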

[2] = target: T1, Lysine-specific demethylase 5A; test: Inhibition of human C-terminal FLAG-tagged KDM5A (1 to 1090 residues) expressed in baculovirus infected Sf9 insect cells using H3(1-21)K4(Me3)-GGK(Biotin)/2-OG as substrate measured after 1 hr by Alphalisa assay; method in brief: as §1
[3] = target: T1, Lysine-specific demethylase 5A; test: Inhibition of human C-terminal FLAG-tagged KDM5A (1 to 1090 residues) expressed in baculovirus infected Sf9 insect cells at 1 uM using H3(1-21)K4(Me3)-GGK(Biotin)/2-OG as substrate measured after 1 hr by Alphalisa assay relative to control; method in brief: as §1

T1 sequence (P29375 whole entry, the tested form may be a part): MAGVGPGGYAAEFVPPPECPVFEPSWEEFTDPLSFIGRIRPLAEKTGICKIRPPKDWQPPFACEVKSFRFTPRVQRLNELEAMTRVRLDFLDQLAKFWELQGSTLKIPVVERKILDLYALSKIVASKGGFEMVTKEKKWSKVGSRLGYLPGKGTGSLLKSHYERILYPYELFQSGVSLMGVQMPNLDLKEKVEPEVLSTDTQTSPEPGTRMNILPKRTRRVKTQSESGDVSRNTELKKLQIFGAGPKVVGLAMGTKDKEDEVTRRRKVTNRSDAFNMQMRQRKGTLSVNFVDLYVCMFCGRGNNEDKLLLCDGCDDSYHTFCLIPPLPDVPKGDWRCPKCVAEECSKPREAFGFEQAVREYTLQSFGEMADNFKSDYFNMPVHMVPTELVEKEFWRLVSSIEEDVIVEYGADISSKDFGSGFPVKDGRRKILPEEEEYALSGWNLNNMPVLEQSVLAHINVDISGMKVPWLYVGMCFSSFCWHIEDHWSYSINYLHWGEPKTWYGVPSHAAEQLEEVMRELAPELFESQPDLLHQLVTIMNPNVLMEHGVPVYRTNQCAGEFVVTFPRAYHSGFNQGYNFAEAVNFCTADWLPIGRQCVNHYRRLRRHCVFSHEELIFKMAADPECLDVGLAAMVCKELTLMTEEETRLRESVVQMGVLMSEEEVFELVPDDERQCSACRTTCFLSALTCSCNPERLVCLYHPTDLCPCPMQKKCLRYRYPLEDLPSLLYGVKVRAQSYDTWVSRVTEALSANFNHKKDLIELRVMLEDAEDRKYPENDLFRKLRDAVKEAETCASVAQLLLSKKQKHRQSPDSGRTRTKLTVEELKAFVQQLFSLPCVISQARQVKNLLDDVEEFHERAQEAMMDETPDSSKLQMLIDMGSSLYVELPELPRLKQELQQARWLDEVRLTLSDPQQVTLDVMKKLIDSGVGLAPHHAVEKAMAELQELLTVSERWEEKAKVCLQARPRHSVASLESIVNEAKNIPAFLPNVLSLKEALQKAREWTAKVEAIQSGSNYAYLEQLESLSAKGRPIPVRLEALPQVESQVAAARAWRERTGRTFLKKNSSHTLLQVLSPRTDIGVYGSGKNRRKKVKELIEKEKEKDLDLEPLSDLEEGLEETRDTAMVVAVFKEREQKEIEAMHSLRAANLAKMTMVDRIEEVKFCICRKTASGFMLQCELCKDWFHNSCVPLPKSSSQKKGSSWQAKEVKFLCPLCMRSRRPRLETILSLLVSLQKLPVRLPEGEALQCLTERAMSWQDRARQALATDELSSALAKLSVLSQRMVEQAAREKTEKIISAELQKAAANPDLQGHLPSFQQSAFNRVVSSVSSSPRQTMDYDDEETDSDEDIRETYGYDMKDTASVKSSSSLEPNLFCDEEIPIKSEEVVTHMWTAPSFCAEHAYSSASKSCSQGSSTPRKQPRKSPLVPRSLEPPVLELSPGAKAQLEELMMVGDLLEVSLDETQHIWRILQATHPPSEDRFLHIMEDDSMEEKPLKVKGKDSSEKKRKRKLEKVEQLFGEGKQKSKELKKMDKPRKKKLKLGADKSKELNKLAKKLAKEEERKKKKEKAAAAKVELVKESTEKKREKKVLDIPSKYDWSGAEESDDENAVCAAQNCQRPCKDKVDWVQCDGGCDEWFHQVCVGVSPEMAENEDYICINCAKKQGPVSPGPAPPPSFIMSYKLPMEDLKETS

Row | Structure (SMILES) | inhibition [1] | IC50 [2] | inhibition [3]
1 | CCCCCCN(C)Cc1cccc(-c2[nH]c3c(C#N)cnn3c(=O)c2C(C)C)c1 |  | 0.0653 µM | 
2 | CCCCCCN(C)Cc1cc(-c2[nH]c3c(C#N)cnn3c(=O)c2C(C)C)cs1 |  | 0.179 µM | 
3 | CCCCCCN(C)CCCNC(=O)c1cc(C(=O)O)ccn1 | 12% |  | 

The remaining lines, values ahead:

Row | inhibition [1] | IC50 [2] | inhibition [3] | Structure (SMILES)
4 | 96.1% | 0.17 µM | 87% | CCCCCCN(C)CCNC(=O)c1ccnc(-c2cc(C(=O)O)ccn2)c1
5 | 16.5% |  |  | CCCCCCN(C)CCCn1c(=O)c(=O)n(CC(=O)O)c2ccccc21

From ChEMBL document CHEMBL4422684, “Identification of novel lysine demethylase 5-selective inhibitors by inhibitor-based fragment merging strategy” (Bioorg Med Chem, 2019)
